{
  "source": "ChEMBL document CHEMBL3865807",
  "about": "“Syntheses and photodynamic activity of some glucose-conjugated BODIPY dyes” (Eur J Med Chem, 2016)",
  "key": {"A549 [1]": {"tested_on": "A549", "assay": "Induction of apoptosis in human A549 cells assessed as increase in caspase 3 activity at 2.5 uM preincubated for 1 hr followed by 0.77 mW/cm2 white light irradiation for 80 mins measured after 16 hrs by colorimetric method relative to control", "format": "functional", "method_in_brief": "(§1)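 A549 cells (1×10^6) given compound 2.5 µM for 1 h, then light 80 min; caspase activities measured at 16 h in whole-cell extracts with kits, colorimetric for caspase-3 and fluorimetric for caspase-8; untreated photo-exposed cells as control; five replicates, mean ± SEM.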"}, "A549 [2]": {"tested_on": "A549", "assay": "Induction of apoptosis in human A549 cells assessed as accumulation at subG1 phase at 5 to 50 uM preincubated for 1 hr followed by 0.77 mW/cm2 white light irradiation for 30 mins measured after 24 hrs by propidium iodide staining based flow cytometry relative to control", "format": "functional", "method_in_brief": "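Cells exposed 1 h to compound (5-50 µM; vehicle 0.1% DMSO), washed, then irradiated (0.77 mW/cm²) for 0, 30 or 80 min; after serum addition kept 24 h. PI/RNase A staining in hypotonic 0.1% citrate-0.1% Triton X-100, 30 min, 37 °C; sub-G1 peak by flow cytometry, debris gated out, ≥2×10^4 cells; five replicates, mean ± SEM.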"}, "A549 [3]": {"tested_on": "A549", "assay": "Induction of morphological changes in human A549 cells assessed as increase in floating cells without adhering ability up to 2.5 uM preincubated for 1 hr followed by 0.77 mW/cm2 white light irradiation for 80 mins measured after 24 hrs by phase contrast microscopy", "format": "functional, cell-based", "method_in_brief": "(§2)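 A549 cells (1×10^5/well) on coverslips given vehicle (0.1% DMSO) or compound (0.625, 1.25, 2.5 µM) for 1 h, then irradiated 80 min (0.77 mW/cm²); kept 24 h in regular medium and examined unstained by phase-contrast microscopy (40× objective); representative fields imaged; experiments done three times.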"}, "[4]": {"assay": "Drug uptake in human A549 cells assessed as mean fluorescence intensity at 2.5 uM after 2 hrs by flow cytometry (reference value: 5.4 +/- 1.5)", "format": "ADME, cell-based", "details": "a549, 2 h"}, "A549 [5]": {"tested_on": "A549", "assay": "Induction of apoptosis in human A549 cells assessed as increase in caspase 9 activity at 2.5 uM preincubated for 1 hr followed by 0.77 mW/cm2 white light irradiation for 80 mins measured after 16 hrs in presence of caspase-9 inhibitor Z-LEHD-FMK by immunoblot analysis", "format": "functional, cell-based"}, "A549 [6]": {"tested_on": "A549", "assay": "Induction of morphological changes in human A549 cells assessed as cells with blebbing membranes up to 2.5 uM preincubated for 1 hr followed by 0.77 mW/cm2 white light irradiation for 80 mins measured after 24 hrs by phase contrast microscopy", "format": "functional, cell-based", "method_in_brief": "as §2"}, "Bos taurus": {"organism": "Bos taurus", "assay": "Binding affinity to calf thymus duplex DNA by UV-visible spectra analysis"}, "[7]": {"assay": "Drug uptake in human L-132 cells assessed as mean fluorescence intensity at 2.5 uM after 4 hrs by flow cytometry (reference value: 4.6 +/- 1.2)", "format": "ADME, cell-based", "details": "l132, 4 h"}, "[8]": {"assay": "Induction of apoptosis in human A549 cells assessed as caspase 3 activation at 2.5 uM preincubated measured after 24 hrs under dark condition by immunoblot analysis", "format": "cell-based", "details": "a549, 24 h"}, "[9]": {"assay": "Cell cycle arrest in human A549 cells assessed as accumulation at subG1 phase at 2.5 uM preincubated for 1 hr followed by 0.77 mW/cm2 white light irradiation for 80 mins measured after 24 hrs in presence of 100 uM of beta-carotene by propidium iodide staining based flow cytometry (reference value: 8.2 +/- 1.1%)", "format": "functional"}, "A549 [10]": {"tested_on": "A549", "assay": "Induction of apoptosis in human A549 cells assessed as pro-caspase 3 level at 2.5 uM preincubated for 1 hr followed by 0.77 mW/cm2 white light irradiation for 80 mins measured after 4 hrs by immunoblot analysis relative to control", "format": "functional", "method_in_brief": "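Whole-cell extracts from A549 cells (1×10^6) treated with 0 or 2.5 µM compound, photo-exposed 80 min, lysed in Tris pH 7.4/NaCl/EDTA/Triton with protease inhibitors; 30 µg protein on 12% SDS-PAGE, nitrocellulose, milk block, caspase-3 antibody overnight 4 °C, HRP secondary, chemiluminescence; band ratio to normal control (=1) after loading-control normalisation.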"}, "[11]": {"assay": "Cytotoxicity against human WI38 cells assessed as reduction in cell viability at 50 uM under dark condition by MTT assay", "format": "toxicity, cell-based", "details": "wi-38, 50 µM"}, "[12]": {"assay": "Photocytotoxicity against human A549 cells assessed as decrease in cell viability preincubated for 1 hr followed by 0.77 mW/cm2 white light irradiation for 80 mins measured after 24 hrs by MTT assay", "format": "functional, cell-based", "details": "A549, light or radiation study", "method_in_brief": "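IC50 from MTT: A549 cells (1×10^4/well) given graded compound concentrations 1 h in serum-free DMEM (vehicle ≤0.1% DMSO), washed, photo-exposed 80 min at 0.77 mW/cm², regular medium 24 h; MTT 0.5 mg/mL 6 h, A550; viability relative to vehicle control; four replicates, three experiments, mean ± SEM.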"}, "[13]": {"assay": "Cell cycle arrest in human A549 cells assessed as accumulation at subG1 phase at 2.5 uM preincubated for 1 hr followed by 0.77 mW/cm2 white light irradiation for 80 mins measured after 24 hrs in presence of 5 mM of NAC by propidium iodide staining based flow cytometry (reference value: 8.2 +/- 1.1%)", "format": "functional"}, "[14]": {"assay": "Drug uptake in human L-132 cells assessed as mean fluorescence intensity at 2.5 uM after 2 hrs by flow cytometry (reference value: 4.6 +/- 1.2)", "format": "ADME, cell-based", "details": "l132, 2 h"}, "A549 [15]": {"tested_on": "A549", "assay": "Induction of morphological changes in human A549 cells assessed as changes in cell outline preincubated for 1 hr followed by 0.77 mW/cm2 white light irradiation for 80 mins measured after 24 hrs by phase contrast microscopy", "format": "functional, cell-based", "method_in_brief": "as §2"}, "[16]": {"assay": "Photocytotoxicity against human WI38 cells at 50 uM using 0.77 mW/cm2 white light irradiation by MTT assay", "format": "toxicity, cell-based", "details": "wi-38, 50 µM"}, "A549 [17]": {"tested_on": "A549", "assay": "Photocytotoxicity in human A549 cells assessed as decrease in cell survival at 2.5 uM preincubated for 1 hr followed by 0.77 mW/cm2 white light irradiation for 80 mins measured after 24 hrs in presence of caspase 9 inhibitor Z-LEHD-FMK by MTT assay", "format": "functional, cell-based", "method_in_brief": "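Cells pre-incubated 1 h with caspase-9 inhibitor Z-LEHD-FMK (20 µM), then compound 2.5 µM for 1 h and light 80 min (0.77 mW/cm²); viability at 24 h by MTT; five replicates, mean ± SEM.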"}, "A549 [18]": {"tested_on": "A549", "assay": "Induction of apoptosis in human A549 cells assessed as increase in caspase 8 activity at 2.5 uM preincubated for 1 hr followed by 0.77 mW/cm2 white light irradiation for 80 mins measured after 16 hrs by fluorimetric method relative to control", "format": "functional", "method_in_brief": "as §1"}, "A549 [19]": {"tested_on": "A549", "assay": "Induction of morphological changes in human A549 cells assessed as cell shrinking up to 2.5 uM preincubated for 1 hr followed by 0.77 mW/cm2 white light irradiation for 80 mins measured after 24 hrs by phase contrast microscopy", "format": "functional, cell-based", "method_in_brief": "as §2"}, "[20]": {"assay": "Cytotoxicity against human A549 cells assessed as decrease in cell viability up to 200 uM after 48 hrs under dark condition by MTT assay", "format": "toxicity, cell-based", "details": "a549, 48 h", "method_in_brief": "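Dark toxicity: A549 cells treated as in the MTT protocol (1 h compound exposure, serum-free medium, washed) with no light, then assessed at 48 h by MTT (0.5 mg/mL, 6 h, formazan in HCl/SDS, A550).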"}},
  "note": "Active and inactive are the calls of the source. The rule behind the calls is not given here.",
  "data": [
    {"smiles": "CCC1=C(C)C2=C(C)c3c(C)c(CC)c(C)n3[B-](F)(F)[N+]2=C1/C=C/c1ccc(O[C@H]2O[C@H](CO)[C@@H](O)[C@H](O)[C@H]2O)cc1", "values": [
      {"measurement": "fold change (FC)", "setting": "A549 [1]", "result": 2.9},
      {"measurement": "fold change (FC)", "setting": "A549 [2]", "result": "2.8 - 3.3"},
      {"measurement": "Activity", "setting": "A549 [3]", "result": "Active"},
      {"measurement": "Flu intensity", "setting": "[4]", "result": "95.3 to 98.5"},
      {"measurement": "Activity", "setting": "A549 [5]", "result": "Active"},
      {"measurement": "Activity", "setting": "A549 [6]", "result": "Active"},
      {"measurement": "Kb", "setting": "Bos taurus", "result": 1.8, "unit": "×10⁴ /M"},
      {"measurement": "Flu intensity", "setting": "[7]", "result": 56.8},
      {"measurement": "Activity", "setting": "[8]", "result": "Non-Toxic"},
      {"measurement": "Activity", "setting": "[9]", "result": 43.2, "unit": "%"},
      {"measurement": "fold change (FC)", "setting": "A549 [10]", "result": 0.8},
      {"measurement": "Activity", "setting": "[11]", "result": "Non-Toxic"},
      {"measurement": "IC50", "setting": "[12]", "result": 2700, "unit": "nM"},
      {"measurement": "Activity", "setting": "[13]", "result": 46.5, "unit": "%"},
      {"measurement": "Flu intensity", "setting": "[14]", "result": 63.5},
      {"measurement": "Activity", "setting": "A549 [15]", "result": "Dose-dependent effect"},
      {"measurement": "Activity", "setting": "[16]", "result": "5 to 7", "unit": "%"},
      {"measurement": "Activity", "setting": "A549 [17]", "result": "Active"},
      {"measurement": "fold change (FC)", "setting": "A549 [18]", "result": 6.2},
      {"measurement": "Activity", "setting": "A549 [19]", "result": "Active"},
      {"measurement": "Activity", "setting": "[20]", "result": "Non-Toxic"}
    ]}
  ]
}
